PREPL inhibitor = PREPL enzyme inhibitors, primary screen, biochemical, fluorescence polarization; Prolyl endopeptidase-like (Homo sapiens), Q4J6C6; recombinant PREPL, fluorescence polarization activity-based probe; inhibition, % at 5.96 µM; actives 0.68% (n = 320,000); AID 2751, 2010; in the data active means inhibition above about 43%;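 further: 0% = enzyme with DMSO and 100% = wells lacking enzyme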
procasp3 activ = activators of human procaspase-3 D3A mutant, primary screen, biochemical, absorbance, PC-3 D3A mutant, single concentration; Caspase-3 (Homo sapiens), P42574; activation, % at 8.5 µM; recombinant procaspase-3 D3A, Ac-DEVD-pNA absorbance 405 nm; actives 0.11% (n = 330,000);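 active means activation above the mean of all tested compounds plus 3 SD, cut at about 21% in these data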;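 further: 0% = DMSO alone and 100% = DMSO wells spiked with extra 5 µM PC-3 D3A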
Target sequence (P42574 whole entry D9A/D28A/D175A): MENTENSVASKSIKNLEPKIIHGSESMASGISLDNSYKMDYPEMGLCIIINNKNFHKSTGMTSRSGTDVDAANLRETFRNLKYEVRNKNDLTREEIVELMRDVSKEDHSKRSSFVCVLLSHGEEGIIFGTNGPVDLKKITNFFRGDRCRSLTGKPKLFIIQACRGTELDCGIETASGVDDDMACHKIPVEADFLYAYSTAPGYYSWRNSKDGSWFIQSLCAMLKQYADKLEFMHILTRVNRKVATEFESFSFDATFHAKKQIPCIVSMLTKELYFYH
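Assay system – Procaspase-3 D3A mutant, all three cleavage aspartates alanine · Controls – DMSO-only low control, 5 µM PC-3 D3A high control · Schedule – 1 h compound preincubation, 2 h substrate hydrolysis at 25 °C · Signal – 405 nm absorbance of p-nitroaniline, reads at 0 and 120 min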
LYPLA1 inh = LYPLA1 inhibitors, primary screen, counter-screen for PME1 inhibitor project, biochemical, fluorescence polarization, FP-Rh probe ABPP. actives 0.16% (n = 320,000). inhibition, % at 5.9 µM. recombinant LYPLA1;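 active means inhibition above the mean of all tested compounds plus 3 SD, set per campaign, cut at about 14% in these data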;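 further: inhibitors block serine hydrolase probe labeling of LYPLA1 so polarization falls; 0% = enzyme with DMSO and 100% = wells lacking LYPLA1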
Target sequence (O75608 whole entry, looked up): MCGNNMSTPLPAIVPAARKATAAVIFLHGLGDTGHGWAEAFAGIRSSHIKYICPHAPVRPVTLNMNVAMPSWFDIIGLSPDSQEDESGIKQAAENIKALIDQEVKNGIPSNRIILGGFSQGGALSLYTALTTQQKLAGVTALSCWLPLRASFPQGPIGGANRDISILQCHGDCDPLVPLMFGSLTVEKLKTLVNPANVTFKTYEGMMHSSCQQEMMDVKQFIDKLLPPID
proCasp7 act = procaspase-7 activators, primary screen, counter-screen for procaspase-3 activator project, biochemical, absorbance, HTS, human. recombinant procaspase-7, Ac-DEVD-pNA absorbance 405 nm; D23A/D198A/D206A triple mutant, cannot self-cleave; scale: DMSO 0, 5 µM enzyme 100. activation, % at 8.5 µM. actives 0.093% (n = 330,000). AID 463210, 2010;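 active means percent activation above the screen-wide mean plus 3 SD, cut at about 25% in these data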
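Replicates: singlicate. Assay system: Procaspase-7 triple mutant (PC-7 D3A). Signal: 405 nm absorbance of p-nitroaniline. Times: 1 h preincubation, 2 h reaction. Buffer or medium: Zinc-free HEPES pH 7.4 with 300 mM NaCl, 0.01% Triton X-100. Also added: DEVD-pNA substrate. Benchmarks: DMSO wells as 0%, DMSO with 5 µM added PC-7 as 100%.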
LYPLA2 counter = LYPLA2 inhibitors, primary screen, counter-screen for PME1 inhibitor project, biochemical, fluorescence polarization, FP-Rh probe ABPP; AID 2177, 2009; inhibition, % at 5.9 µM; actives 0.38% (n = 320,000); recombinant LYPLA2; Acyl-protein thioesterase 2 (Homo sapiens), O95372;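 active means inhibition above the screen-wide mean plus 3 SD, limit set per campaign, cut at about 26% in these data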;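 further: 0% = LYPLA2 with DMSO and 100% = wells lacking LYPLA2 enzyme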
PC3 D3A act = procaspase-3 activators, counter-screen for dual procaspase-3/7 activator project, biochemical, absorbance, PC-3 D3A mutant, human | shares compounds with proCasp7 act | activation, % at 8.5 µM | recombinant PC-3 D3A, Ac-DEVD-pNA absorbance 405 nm; aspartates 9, 28, 175 changed to alanine; 100% = enzyme control | 290 tested, under 10 active;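 active means mean percent activation across triplicates above a set limit taken from the earlier primary procaspase-3 screen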;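 further: 0% = DMSO wells and 100% = DMSO wells with 5 µM added PC-3 D3A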
PC7 dual conf = activation of procaspase-7 enzyme – biochemical, absorbance, human, dual procaspase-3/-7 activator project, confirmation; activation, % at 8.5 µM; AID 493115, 2011; recombinant procaspase-7, Ac-DEVD-pNA absorbance 405 nm; D23A/D198A/D206A mutant that cannot self-cleave; shares compounds with proCasp7 act; 290 tested, under 10 active;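 active means mean activation above a set limit carried over from the earlier primary screen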;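 further: 0% = DMSO only and 100% = DMSO with added 5 µM PC-7 enzyme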
Numbers without * were called inactive; i = inactive; nt = no result shown. Rows were chosen to be rich in hits. Some 1.1% of all compounds tested hit in one or more screens of this group.

SMILES | PREPL inhibitor | procasp3 activ | LYPLA1 inh | proCasp7 act | LYPLA2 counter | PC3 D3A act | PC7 dual conf
Cc1ccc2sc(NC(=O)CSc3nc(C)cc(C)c3C#N)nc2c1 | 14 | 18 | 11 | 42* | -2 | -30 | -36
COc1ccc(OCC(=O)N/N=C2\CCCCc3ccccc32)cc1 | -11 | 0 | 2 | 5 | -3 | nt | nt
CCn1c(=NC(=O)C2COc3ccccc3O2)sc2c(OC)ccc(OC)c21 (stereo not drawn) | 10 | 6 | 1 | 36* | 0 | 2 | 2
Cc1cccc(NC(=O)c2cnn(-c3ccccc3)c2C)c1C | 2 | 2 | -3 | 0 | -3 | nt | nt
COc1ccc(NC(=O)CO/N=C2\CCCc3nonc32)cc1 | 13 | 14 | -2 | 7 | -1 | nt | nt
Cc1cc(C)c(C#N)c(SCC(=O)Nc2ccccc2C)n1 | 10 | -3 | -6 | -3 | -3 | nt | nt
COc1ccccc1OCCn1cc(/C=C(\C#N)C(=O)NCc2ccco2)c2ccccc21 | -18 | 1 | 1 | 50* | -16 | 3 | 1
COc1ccc(C2CC(c3ccc(C(F)(F)F)cc3)=NN2c2ccc(S(N)(=O)=O)cc2)cc1 (stereo not drawn) | nt | 23* | nt | 28* | nt | -31 | -36
O=c1[nH]c(N/N=C/c2ccc(O)cc2)nc2ccccc12 | 22 | 27* | -8 | 34* | -14 | -2 | -1
O=C(OCc1cccc(F)c1)c1cc2ccccc2cc1O | 2 | -4 | 3 | -3 | 0 | nt | nt
NC(=O)c1nsc(C(=O)N(c2ccccc2F)C(C(=O)NCc2ccc(F)cc2)c2ccc(O)cc2)c1N (stereo not drawn) | 27 | -26 | -11 | 28* | -23 | -28 | -35
CCOc1ccc(N=CC2=C(O)CC(c3ccco3)CC2=O)cc1 (stereo not drawn) | 6 | 38* | -3 | 54* | 10 | 19 | 13
CCn1cnc2sc(C(=O)N3CCN(c4ccc(OC)cc4)CC3)c(C)c2c1=O | 16 | -9 | 0 | 8 | 2 | nt | nt
CCC(COC)NC(=O)c1ccc(OC)c(OC2CCN(C(C)=O)CC2)c1 (stereo not drawn) | -5 | 0 | -3 | 14 | 0 | nt | nt
C[C@@H]1C(c2cccc(Cl)c2)=NN(c2ccc(Br)cc2)[C@H]1C(=O)N1CCOC1=O | nt | 22* | nt | 29* | nt | -30 | -36
COc1ccc(-c2cc(C(=O)OC3CCOC3=O)c3ccccc3n2)cc1 (stereo not drawn) | 1 | 26* | -1 | 28* | 11 | 18 | 12
Cc1ccc2nc3c(cc2c1)c(NC(=O)c1ccco1)nn3CC(C)C | -2 | 52* | -1 | 64* | -1 | -29 | -34
O=c1[nH]c(-c2ccccc2)nc2sc(-c3ccccc3)cc12 | 4 | 29* | 0 | 26* | 1 | -29 | -35
O=C(Nc1ccccn1)C1CCN(c2ncnc3c2nc2n3CCCCC2)CC1 | 10 | 3 | -1 | 2 | -4 | nt | nt
COc1ccc(N2CCN(C(=O)CN3C(=O)NC(C)(C4CC4)C3=O)CC2)cc1 (stereo not drawn) | 17 | 3 | -1 | 18 | 3 | nt | nt
C[C@@H]1C(c2ccccc2)=NN(c2ccccc2)[C@H]1C(=O)N1CCOC1=O | nt | -4 | nt | 3 | nt | nt | nt
COc1ccc(-c2cc3nc(-c4ccccc4)cc(N4CCC5(CC4)OCCO5)n3n2)cc1 | 15 | 23* | -12 | 36* | -18 | -28 | -36
CN1C(=O)c2cccc3c(Cl)ccc(c23)C1=O | 1 | 8 | 1 | 5 | 3 | nt | nt
CCOC(=O)c1c(NC(=O)COC(=O)c2ccccc2NC)sc(C(=O)N(C)C)c1C | 40 | 7 | -4 | 29* | -3 | -28 | -32
COc1ccc(Nc2oc(-c3cccs3)nc2C#N)cc1 | 11 | 16 | 2 | 53* | 2 | -30 | -30
SMILES | PREPL inhibitor | procasp3 activ | LYPLA1 inh | proCasp7 act | LYPLA2 counter | PC3 D3A act | PC7 dual conf
CCOc1ccc(N2C(=O)C3C(c4ccccc4)=NN(c4ccccc4)C3C2=O)cc1 (stereo not drawn) | 0 | 2 | -2 | 14 | 1 | nt | nt
O=C(c1cc(COc2ccc(F)cc2F)on1)N1CC2C[C@@H]3CC1C[C@H](C2)C3 | 13 | 3 | 0 | 8 | 7 | nt | nt
O=C(Nc1cccnc1)c1sc(Nc2ccccc2)nc1-c1ccccc1 | 13 | 10 | 3 | 29* | 5 | 6 | 1
COc1ccc(C(=O)N/N=C/c2ccc3cccc(OCc4ccccc4)c3n2)cc1 | -73 | 4 | -35 | 30* | -67 | 8 | 7
COc1ccccc1C(=O)NC(=O)COC(=O)c1oc2ccccc2c1C | 1 | 4 | -4 | 0 | -4 | nt | nt
N#Cc1c2c(c(Nc3ccccc3)n3c1nc1ccccc13)CCC2 | 5 | 11 | 4 | 61* | 9 | 4 | 1
O=C(C1=NN(c2ccccc2)C2C(=O)N(c3ccccc3Cl)C(=O)C12)c1ccccc1 (stereo not drawn) | -13 | 30* | -3 | 48* | 1 | 45* | 34*
O=c1c(O)c(-c2ccccc2)oc2cc(O)cc(O)c12 | -10 | -4 | nt | -3 | nt | nt | nt
C=CCOc1ccc(C2C(C#N)=C(N)N(Nc3ccccc3)C3=C2C(=O)CC(C)(C)C3)cc1OC (stereo not drawn) | 19 | 19 | -2 | 35* | 3 | -4 | -6
COc1ccccc1N1C(=O)C2C(C(=O)c3ccccc3)=NN(c3ccccc3)C2C1=O (stereo not drawn) | -6 | 20 | 2 | 33* | 3 | 26* | 18
CCN1/C(=C/C=C/c2sc3ccccc3[n+]2CC)Sc2ccccc21 | i | -16 | -139 | -30 | -291 | nt | nt
O=C(NCCN1CCCC1)C1CCC(=O)N(CCCN2CCOCC2)C1 (stereo not drawn) | 6 | 0 | 6 | 45* | 6 | 1 | 0
